From ChEMBL document CHEMBL2424619, “Small-molecule ligands of methyl-lysine binding proteins: optimization of selectivity for L3MBTL3” (J Med Chem, 2013)

Key:
[1] = target: PHD finger protein 23 (Homo sapiens, UniProt Q9BUL5); assay: Inhibition of PHF23 (unknown origin) after 30 mins by AlphaScreen assay
Summary of the method: (§1)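 AlphaScreen competition with histone peptide. Compounds in 3-fold, 10-point dilutions, top 10 or 30 μM; buffer 20 mM Tris pH 8.0, 25 mM NaCl, 2 mM DTT, 0.05% Tween-20. Protein-peptide mix 30 min RT, then streptavidin donor plus nickel-chelate acceptor beads (GST acceptor beads for GST-tagged PHF23, JARID1A) 30 min RT dark. Protein-free His6-biotin peptide counterscreen.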

[2] = target: MBT domain-containing protein 1 (Homo sapiens, UniProt Q05BQ5); assay: Inhibition of MBTD1 (unknown origin) after 30 mins by AlphaScreen assay; summary of the method: as §1
[3] = target: T1, E3 ubiquitin-protein ligase UHRF1 (Homo sapiens, UniProt Q96T88); assay: Inhibition of UHRF1 (unknown origin) after 30 mins by AlphaScreen assay
T1 sequence (Q96T88 whole entry): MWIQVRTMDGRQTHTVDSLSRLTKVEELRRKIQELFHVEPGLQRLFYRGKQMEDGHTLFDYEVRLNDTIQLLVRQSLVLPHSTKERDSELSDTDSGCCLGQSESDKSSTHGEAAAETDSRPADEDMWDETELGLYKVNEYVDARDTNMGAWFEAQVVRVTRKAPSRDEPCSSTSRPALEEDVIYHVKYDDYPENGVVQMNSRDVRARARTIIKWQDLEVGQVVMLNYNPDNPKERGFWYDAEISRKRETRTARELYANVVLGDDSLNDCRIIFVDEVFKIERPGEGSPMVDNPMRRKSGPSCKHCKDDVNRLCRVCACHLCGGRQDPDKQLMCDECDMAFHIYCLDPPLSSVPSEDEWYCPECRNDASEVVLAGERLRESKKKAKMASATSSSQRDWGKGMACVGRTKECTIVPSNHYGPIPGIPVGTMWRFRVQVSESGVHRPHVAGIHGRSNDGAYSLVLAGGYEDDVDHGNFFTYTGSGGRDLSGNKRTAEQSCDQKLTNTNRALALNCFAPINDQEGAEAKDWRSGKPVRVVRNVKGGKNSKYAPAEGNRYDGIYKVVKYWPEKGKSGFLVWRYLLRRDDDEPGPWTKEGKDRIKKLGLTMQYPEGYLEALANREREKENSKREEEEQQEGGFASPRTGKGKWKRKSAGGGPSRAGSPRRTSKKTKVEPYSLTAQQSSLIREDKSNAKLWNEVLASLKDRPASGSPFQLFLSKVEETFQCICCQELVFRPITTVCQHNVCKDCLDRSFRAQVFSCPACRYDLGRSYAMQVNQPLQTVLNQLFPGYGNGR
Summary of the method: as §1, with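 “dark. […]” for “dark.”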

[4] = target: T2, Lethal(3)malignant brain tumor-like protein 3 (Homo sapiens, UniProt Q96JM7); assay: Inhibition of L3MBTL3 (unknown origin) after 30 mins by AlphaScreen assay; summary of the method: as §1
T2 sequence (Q96JM7 whole entry): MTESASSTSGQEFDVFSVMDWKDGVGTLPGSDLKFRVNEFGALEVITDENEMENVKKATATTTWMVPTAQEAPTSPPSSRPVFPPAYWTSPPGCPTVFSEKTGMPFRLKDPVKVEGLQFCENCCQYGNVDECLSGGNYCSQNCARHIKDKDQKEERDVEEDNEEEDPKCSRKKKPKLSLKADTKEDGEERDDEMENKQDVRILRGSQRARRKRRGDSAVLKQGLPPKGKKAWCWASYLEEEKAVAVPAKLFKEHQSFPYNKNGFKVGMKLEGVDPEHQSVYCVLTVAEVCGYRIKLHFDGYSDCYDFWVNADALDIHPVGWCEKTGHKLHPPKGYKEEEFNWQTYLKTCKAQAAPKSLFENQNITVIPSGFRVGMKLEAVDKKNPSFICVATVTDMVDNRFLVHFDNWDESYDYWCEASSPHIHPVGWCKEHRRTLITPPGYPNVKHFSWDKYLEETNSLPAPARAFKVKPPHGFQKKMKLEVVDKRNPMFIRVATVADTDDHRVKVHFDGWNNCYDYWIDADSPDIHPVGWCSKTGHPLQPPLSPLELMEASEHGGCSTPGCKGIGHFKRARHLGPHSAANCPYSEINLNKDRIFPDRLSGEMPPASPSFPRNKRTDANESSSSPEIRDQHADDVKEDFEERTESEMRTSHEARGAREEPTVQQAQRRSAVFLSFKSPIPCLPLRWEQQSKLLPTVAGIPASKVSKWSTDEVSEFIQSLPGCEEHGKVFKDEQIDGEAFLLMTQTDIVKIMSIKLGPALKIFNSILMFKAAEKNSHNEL

[5] = target: T3, Chromobox protein homolog 7 (Homo sapiens, UniProt O95931); assay: Inhibition of CBX7 (unknown origin) after 30 mins by AlphaScreen assay; summary of the method: as §1
T3 sequence (O95931 whole entry): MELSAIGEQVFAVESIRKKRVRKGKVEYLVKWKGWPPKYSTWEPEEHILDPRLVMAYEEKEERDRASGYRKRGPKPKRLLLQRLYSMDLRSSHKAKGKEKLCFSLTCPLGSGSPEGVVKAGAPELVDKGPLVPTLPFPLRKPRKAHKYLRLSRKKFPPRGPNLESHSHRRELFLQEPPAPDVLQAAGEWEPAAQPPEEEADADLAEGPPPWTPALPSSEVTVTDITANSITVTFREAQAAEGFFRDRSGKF

[6] = target: T4, Lethal(3)malignant brain tumor-like protein 4 (Homo sapiens, UniProt Q8NA19); assay: Inhibition of L3MBTL4 (unknown origin) after 30 mins by AlphaScreen assay; summary of the method: as §1
T4 sequence (Q8NA19 whole entry): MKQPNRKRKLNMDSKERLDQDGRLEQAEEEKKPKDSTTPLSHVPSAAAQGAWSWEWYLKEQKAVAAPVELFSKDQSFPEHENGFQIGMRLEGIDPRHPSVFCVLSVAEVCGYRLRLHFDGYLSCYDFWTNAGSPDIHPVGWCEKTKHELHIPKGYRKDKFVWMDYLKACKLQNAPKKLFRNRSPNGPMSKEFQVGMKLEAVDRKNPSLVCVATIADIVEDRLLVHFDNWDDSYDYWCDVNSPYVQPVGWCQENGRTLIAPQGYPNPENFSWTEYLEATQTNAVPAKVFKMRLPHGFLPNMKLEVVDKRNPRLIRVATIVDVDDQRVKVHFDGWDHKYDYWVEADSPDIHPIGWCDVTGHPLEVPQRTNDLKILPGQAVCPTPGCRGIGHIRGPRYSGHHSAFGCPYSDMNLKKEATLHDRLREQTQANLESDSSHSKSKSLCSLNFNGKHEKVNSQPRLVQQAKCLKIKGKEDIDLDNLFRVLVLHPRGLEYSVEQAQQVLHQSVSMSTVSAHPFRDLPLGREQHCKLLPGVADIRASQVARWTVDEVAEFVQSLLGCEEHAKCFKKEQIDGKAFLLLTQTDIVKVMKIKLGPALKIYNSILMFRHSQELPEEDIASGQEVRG

Sequence of PHD finger protein 23 (Q9BUL5 whole entry): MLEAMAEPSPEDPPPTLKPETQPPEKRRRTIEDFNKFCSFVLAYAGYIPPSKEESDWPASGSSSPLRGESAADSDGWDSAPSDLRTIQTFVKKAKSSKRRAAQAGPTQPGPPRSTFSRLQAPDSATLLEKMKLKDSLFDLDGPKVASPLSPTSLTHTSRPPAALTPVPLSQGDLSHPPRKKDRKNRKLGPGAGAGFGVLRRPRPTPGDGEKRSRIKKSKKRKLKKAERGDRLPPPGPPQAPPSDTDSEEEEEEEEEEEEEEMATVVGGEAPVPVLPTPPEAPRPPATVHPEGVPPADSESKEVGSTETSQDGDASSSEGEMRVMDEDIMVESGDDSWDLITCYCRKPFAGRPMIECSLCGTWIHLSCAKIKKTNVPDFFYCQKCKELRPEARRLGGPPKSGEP
Sequence of MBT domain-containing protein 1 (Q05BQ5 whole entry, the tested form may be a part): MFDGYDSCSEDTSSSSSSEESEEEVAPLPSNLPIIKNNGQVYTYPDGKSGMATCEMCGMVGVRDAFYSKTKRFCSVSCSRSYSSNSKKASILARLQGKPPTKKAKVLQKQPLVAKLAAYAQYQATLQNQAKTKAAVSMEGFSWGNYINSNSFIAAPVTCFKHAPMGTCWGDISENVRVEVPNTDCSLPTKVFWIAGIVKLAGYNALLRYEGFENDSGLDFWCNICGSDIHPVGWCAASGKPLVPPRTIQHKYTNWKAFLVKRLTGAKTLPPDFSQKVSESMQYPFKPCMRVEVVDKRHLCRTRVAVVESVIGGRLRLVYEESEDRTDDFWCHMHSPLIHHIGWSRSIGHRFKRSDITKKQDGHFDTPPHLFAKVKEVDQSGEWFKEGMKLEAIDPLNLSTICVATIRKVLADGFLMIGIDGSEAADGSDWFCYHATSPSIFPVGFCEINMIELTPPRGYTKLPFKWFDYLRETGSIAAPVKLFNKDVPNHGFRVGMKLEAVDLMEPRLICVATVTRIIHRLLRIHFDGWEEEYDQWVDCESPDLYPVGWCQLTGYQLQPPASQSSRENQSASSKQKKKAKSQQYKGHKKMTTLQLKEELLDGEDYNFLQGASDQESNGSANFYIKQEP

Row | IC50 [1] [µM] | IC50 [2] [µM] | IC50 [3] [µM] | IC50 [5] [µM] | SMILES | IC50 [4] [µM] | IC50 [6] [µM]
1 | > 10 | > 10 | > 10 | > 10 | O=C(NCCCN1CCCC1)c1ccc(C(=O)N2CCC(N3CCCC3)CC2)cc1 | 0.68 | > 10
2 | > 10 | > 10 | > 10 | > 10 | O=C(c1ccc(C(=O)N2CC3CCC(C2)C3N2CCCC2)cc1)N1CCC(N2CCCC2)CC1 (configuration not stated) | 0.16 | > 10
3 | > 10 | > 10 | > 10 | > 10 | CN1CCC(N2CCN(C(=O)c3ccc(C(=O)N4CCC(N5CCCC5)CC4)cc3)CC2)CC1 | 0.83 | > 10
4 | > 10 | > 10 | > 10 | > 10 | C[N+]1(C2CCN(C(=O)c3ccc(C(=O)N4CCC(N5CCCC5)CC4)cc3)CC2)CCCC1 | 0.14 | > 10
5 | > 10 | 8.2 | > 10 | > 10 | O=C(c1ccc(N2CCC(N3CCCC3)CC2)cc1)N1CCC(N2CCCC2)CC1 | 0.17 | 8.4
6 | > 10 | > 10 | > 10 | > 10 | CN1CCN2CC(NC(=O)c3ccc(C(=O)N4CCC(N5CCCC5)CC4)cc3)CC2C1 (configuration not stated) | 4.6 | > 10
7 | > 10 | 3.5 | > 10 | > 10 | CCN1Cc2ccc(NC(=O)c3ccc(C(=O)N4CCC(C5CCCN5)CC4)cc3Nc3ccccc3)cc2C1 (configuration not stated) | 0.17 | > 10
8 | > 10 | > 10 | > 10 | > 10 | O=C(c1ccc(C(=O)N2CCCC(N3CCCC3)CC2)cc1)N1CCCC(N2CCCC2)CC1 (configuration not stated) | 0.11 | > 10
9 | > 10 | > 10 | > 10 | > 10 | CN(C)C1CCN(C(=O)c2ccc(C(=O)N3CCC(N(C)C)CC3)cc2)CC1 | > 10 | > 10
10 | > 10 | > 10 | > 10 | > 10 | Nc1cc(C(=O)N2CCC(N3CCCC3)CC2)ccc1C(=O)N1CCC(N2CCCC2)CC1 | 0.23 | > 10
11 | > 10 | > 10 | > 10 | > 10 | CCN1Cc2ccc(NC(=O)c3ccc(C(=O)N4CC5CCC(C4)C5N4CCCC4)cc3)cc2C1 (configuration not stated) | 0.24 | > 10
12 | > 10 | > 10 | > 10 | > 10 | O=C(c1ccc(C(=O)N2CCC(N3CCCC3)C2)cc1)N1CCC(N2CCCC2)CC1 (configuration not stated) | 0.25 | > 10
13 | > 10 | 5.4 | > 10 | > 10 | O=C(c1ccc(S(=O)(=O)N2CCC(N3CCCC3)CC2)cc1)N1CCC(N2CCCC2)CC1 | 0.099 | > 10
14 | > 10 | > 10 | > 10 | > 10 | O=C(c1ccc(C(=O)N2CCC(N3CCCC3)CC2)cc1)N1CCC(C2CCNCC2)CC1 | 0.74 | > 10
15 | > 10 | > 10 | > 10 | > 10 | O=C(c1c(F)c(F)c(C(=O)N2CCC(N3CCCC3)CC2)c(F)c1F)N1CCC(N2CCCC2)CC1 | 0.21 | > 10
16 | > 10 | > 10 | > 10 | > 10 | O=C(c1ccc(C(=O)N2CCC(N3CCCC3)CC2)s1)N1CCC(N2CCCC2)CC1 | 0.096 | > 10

Row | SMILES | IC50 [1] [µM] | IC50 [2] [µM] | IC50 [3] [µM] | IC50 [5] [µM] | IC50 [4] [µM] | IC50 [6] [µM]
17 | O=C(c1ccc(C(=O)N2CCC(N3CCCC3)CC2)c(Nc2ccccc2)c1)N1CCC(N2CCCC2)CC1 | > 10 | 9 | > 10 | > 10 | 0.064 | > 10
